Active and inactive are the calls of the source. The calls are words filed in the database; no cut-off is given here.
How the values were obtained:
Phytophthora capsici [1] = experiment: Antifungal activity against Phytophthora capsici in pepper plants assessed as decrease in Phytophthora blight disease at 100 ug/ml; type: functional, organism-based
How it was run: (§1)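 Pepper plants raised at 28 °C with 16 h light per day. Antibiotic in methanol, diluted, was sprayed onto plants at first-branch stage 1 day before inoculation. Stems were slit 1 cm above soil and covered with cotton soaked in 1 × 105 zoospores mL-1 P. capsici, then taped. Disease was rated daily on a 0–5 severity scale; values are means of 10 plants per treatment.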

Phytophthora capsici [2] = experiment: Antifungal activity against Phytophthora capsici in pepper plants assessed as decrease in Phytophthora blight disease at 50 ug/ml; type: functional, organism-based; how it was run: as §1

COCC(=O)N(c1c(C)cccc1C)C(C)C(=O)OC (configuration not stated) was tested, and the Activity (Phytophthora capsici [1]) was “Active” and the Activity (Phytophthora capsici [2]) was “Active”.
